Key:
Assay type in all cases: functional
Mus musculus [1] = assay: Anticonvulsant activity in mouse assessed as inhibition of subcutaneous pentylenetetrazole-induced seizures at 20 mg/kg, po
In short: (§1)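 Male Kunming mice (20 ± 2.0 g) received oral test agent suspended in 0.5% carboxymethyl cellulose–0.9% saline. Pentylenetetrazole 70 mg/kg in 0.9% saline was then injected subcutaneously in the scruff of the neck. Protection meant no threshold seizure, i.e. no single clonic spasm episode lasting at least 5 s.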

Mus musculus [2] = assay: Anticonvulsant activity in mouse assessed as inhibition of maximal electroshock-induced seizures at 15 mg/kg, po
In short: (§2)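 Male Kunming mice (20 ± 2.0 g), 10 per group, given test agent orally as a suspension in 0.5% carboxymethyl cellulose–0.9% saline. After 1 h, a 25 mA shock was delivered through ear electrodes for 0.25 s. Protection was scored as abolition of the hind limb tonic extensor component. Results are given as animals protected/animals tested.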

Mus musculus [3] = assay: Anticonvulsant activity in mouse assessed as inhibition of subcutaneous pentylenetetrazole-induced seizures at 80 mg/kg, po; in short: as §1
Mus musculus [4] = assay: Anticonvulsant activity in mouse assessed as inhibition of maximal electroshock-induced seizures at 7.5 mg/kg, po; in short: as §2
Mus musculus [5] = assay: Anticonvulsant activity in mouse assessed as inhibition of subcutaneous pentylenetetrazole-induced seizures at 40 mg/kg, po; in short: as §1
Mus musculus [6] = assay: Anticonvulsant activity in mouse assessed as inhibition of maximal electroshock-induced seizures at 30 mg/kg, po; in short: as §2

Row | Structure (SMILES) | inhibition in vivo at 20 mg/kg (Mus musculus [1]) [%] | inhibition in vivo at 15 mg/kg (Mus musculus [2]) [%] | inhibition in vivo at 80 mg/kg (Mus musculus [3]) [%] | inhibition in vivo at 7.5 mg/kg (Mus musculus [4]) [%] | inhibition in vivo at 40 mg/kg (Mus musculus [5]) [%] | inhibition in vivo at 30 mg/kg (Mus musculus [6]) [%]
1 | CCC(CO)N1C(=O)NC2(CC2(C)C)C1=O (stereo not drawn) | 20 | 50 | 70 | 30 | 40 | 90
2 | CC1(C)CC12NC(=O)N(Cc1ccccc1)C2=O (stereo not drawn) | – | – | – | – | – | 70
3 | Cc1ccc(N2C(=O)NC3(CC3(C)C)C2=O)cc1 (stereo not drawn) | – | – | – | – | – | 50
4 | CN1C(=O)NC2(CC2(C)C)C1=O (stereo not drawn) | 20 | 50 | 60 | 40 | 30 | 90
5 | CC1(C)CC12NC(=O)N(c1ccc(F)cc1)C2=O (stereo not drawn) | 30 | 50 | 70 | 30 | 50 | 80
6 | CC1(C)CC12NC(=O)NC2=O (stereo not drawn) | – | – | – | – | – | 50
7 | CC1(C)CC12NC(=O)N(c1ccccc1)C2=O (stereo not drawn) | 20 | 40 | 60 | 20 | 40 | 80
8 | O=C1N=C(O)NC1(c1ccccc1)c1ccccc1 [PHENYTOIN SODIUM] | – | 50 | – | 20 | – | 90
9 | CC1(C)CC12NC(=O)N(c1cc(Cl)cc(Cl)c1)C2=O (stereo not drawn) | – | – | – | – | – | 50
10 | CC(C)N1C(=O)NC2(CC2(C)C)C1=O (stereo not drawn) | – | – | – | – | – | 70
11 | CCCC(CCC)C(=O)O [VALPROATE SODIUM] | 30 | – | 80 | – | 50 | –
12 | CC1(C)CC12NC(=O)N(c1ccc([N+](=O)[O-])cc1)C2=O (stereo not drawn) | – | – | – | – | – | 60
13 | COc1ccc(N2C(=O)NC3(CC3(C)C)C2=O)cc1 (stereo not drawn) | – | – | – | – | – | 60
14 | CCCCN1C(=O)NC2(CC2(C)C)C1=O (stereo not drawn) | 30 | 50 | 60 | 20 | 40 | 90

Source: ChEMBL document CHEMBL1152834, “Synthesis and potential anticonvulsant activity of new N-3-substituted 5,5-cyclopropanespirohydantoins” (2009)
